# Test results: ChEMBL document CHEMBL4376814, “Novel cyclin-dependent kinase 9 (CDK9) inhibitor with suppression of cancer stemness activity against non-small-cell lung cancer” (Eur J Med Chem, 2019)
# Active and inactive are the calls of the source. No cut-off for these calls is given here.
# Legend:
# [1] = species on record: Homo sapiens; experiment: Inhibition of recombinant human BrSK2 […] mutant (2 to end residues) at 1 uM using KKLNRTLSFAEPG as substrate measured after 40 mins in presence of [gamma33P]ATP by scintillation counting method relative to control
# [2] = molecular target: Tyrosine-protein kinase HCK (Homo sapiens) (UniProt P08631); experiment: Inhibition of recombinant human activated HCK (230 to 497 residues) at 1 uM using GGMEDIYFEFMGGKKK as substrate measured after 40 mins in presence of [gamma33P]ATP by scintillation counting method relative to control
# [3] = molecular target: SRSF protein kinase 2 (Homo sapiens) (UniProt P78362); experiment: Inhibition of human SRPK2 (46 to end residues) at 1 uM using RSRSRSRSRSRSRSR as substrate measured after 40 mins in presence of [gamma33P]ATP by scintillation counting method relative to control
# Chain of SRSF protein kinase 2 (Homo sapiens) (P78362 whole entry, looked up): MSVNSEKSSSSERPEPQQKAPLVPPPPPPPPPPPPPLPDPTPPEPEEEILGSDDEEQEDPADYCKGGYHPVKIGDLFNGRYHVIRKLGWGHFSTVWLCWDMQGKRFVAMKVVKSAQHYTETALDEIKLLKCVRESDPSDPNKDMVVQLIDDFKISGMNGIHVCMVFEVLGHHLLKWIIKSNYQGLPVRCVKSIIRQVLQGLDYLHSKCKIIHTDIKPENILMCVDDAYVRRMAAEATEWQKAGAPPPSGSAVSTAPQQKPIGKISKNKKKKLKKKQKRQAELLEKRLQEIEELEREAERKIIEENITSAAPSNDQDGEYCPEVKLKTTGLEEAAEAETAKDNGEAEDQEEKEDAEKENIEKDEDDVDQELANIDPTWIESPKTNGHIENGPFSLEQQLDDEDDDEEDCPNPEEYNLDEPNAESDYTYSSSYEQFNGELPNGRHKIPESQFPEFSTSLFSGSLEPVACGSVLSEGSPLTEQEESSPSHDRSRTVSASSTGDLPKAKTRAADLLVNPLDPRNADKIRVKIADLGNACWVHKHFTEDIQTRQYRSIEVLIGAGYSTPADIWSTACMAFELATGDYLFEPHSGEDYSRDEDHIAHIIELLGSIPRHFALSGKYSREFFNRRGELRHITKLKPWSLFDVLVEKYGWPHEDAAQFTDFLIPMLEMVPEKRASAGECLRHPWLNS
# How it was run: (§1)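 Percent inhibition of kinase activity at a single compound concentration, measured by the outsourced Eurofins KinaseProfiler panel. Values are the mean of two independent experiments.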
# [4] = molecular target: CDK12/Cyclin K (Homo sapiens) (UniProt O75909+Q9NYV4); experiment: Inhibition of human full length recombinant CDK12/cyclinK at 1 uM using RSRSRSRSRSRSRSR as substrate incubated for 120 mins in presence of [gamma-33P]ATP at by radiometric assay relative to control; assay type: protein-complex assay
# [5] = molecular target: High affinity nerve growth factor receptor (Homo sapiens) (UniProt P04629); experiment: Inhibition of recombinant human TRKA (440 to end residues) at 1 uM using KKKSPGEYVNIEFG as substrate measured after 40 mins in presence of [gamma33P]ATP by scintillation counting method relative to control
# [6] = molecular target: Casein kinase I isoform delta (Homo sapiens) (UniProt P48730); experiment: Inhibition of recombinant human CK1delta (1 to 294 residues) at 1 uM using KRRRALS(p)VASLPGL as substrate measured after 40 mins in presence of [gamma33P]ATP by scintillation counting method relative to control
# [7] = molecular target: Serine/threonine-protein kinase PLK2 (Homo sapiens) (UniProt Q9NYY3); experiment: Inhibition of human Snk (65 to 409 residues) at 1 uM using casein as substrate measured after 40 mins in presence of [gamma33P]ATP by scintillation counting method relative to control; how it was run: as §1
# Chain of Serine/threonine-protein kinase PLK2 (Homo sapiens) (Q9NYY3 whole entry, looked up, the tested form may be a part): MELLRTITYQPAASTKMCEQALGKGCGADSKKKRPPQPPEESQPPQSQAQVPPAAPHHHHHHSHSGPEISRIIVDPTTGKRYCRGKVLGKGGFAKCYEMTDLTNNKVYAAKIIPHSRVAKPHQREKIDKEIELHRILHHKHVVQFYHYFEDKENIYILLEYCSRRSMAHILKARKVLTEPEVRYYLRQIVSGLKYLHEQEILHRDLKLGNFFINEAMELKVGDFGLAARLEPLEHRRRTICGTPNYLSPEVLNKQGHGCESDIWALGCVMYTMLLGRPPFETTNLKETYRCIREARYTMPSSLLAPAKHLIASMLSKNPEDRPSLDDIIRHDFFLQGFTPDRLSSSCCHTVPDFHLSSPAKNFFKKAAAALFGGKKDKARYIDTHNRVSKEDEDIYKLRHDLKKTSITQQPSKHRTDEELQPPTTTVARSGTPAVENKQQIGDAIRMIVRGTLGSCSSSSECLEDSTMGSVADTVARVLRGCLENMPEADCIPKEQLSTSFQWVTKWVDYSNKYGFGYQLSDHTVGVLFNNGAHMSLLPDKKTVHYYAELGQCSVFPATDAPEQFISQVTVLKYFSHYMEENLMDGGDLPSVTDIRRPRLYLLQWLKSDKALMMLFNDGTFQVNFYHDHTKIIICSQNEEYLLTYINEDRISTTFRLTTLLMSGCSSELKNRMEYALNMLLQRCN
# [8] = molecular target: Serine/threonine-protein kinase Nek1 (Homo sapiens) (UniProt Q96PY6); experiment: Inhibition of recombinant human NEK1 (1 to 505 residues) at 1 uM using RLGRDKYKTLRQIRQ as substrate measured after 40 mins in presence of [gamma33P]ATP by scintillation counting method relative to control
# Chain of Serine/threonine-protein kinase Nek1 (Homo sapiens) (Q96PY6 whole entry, the tested form may be a part): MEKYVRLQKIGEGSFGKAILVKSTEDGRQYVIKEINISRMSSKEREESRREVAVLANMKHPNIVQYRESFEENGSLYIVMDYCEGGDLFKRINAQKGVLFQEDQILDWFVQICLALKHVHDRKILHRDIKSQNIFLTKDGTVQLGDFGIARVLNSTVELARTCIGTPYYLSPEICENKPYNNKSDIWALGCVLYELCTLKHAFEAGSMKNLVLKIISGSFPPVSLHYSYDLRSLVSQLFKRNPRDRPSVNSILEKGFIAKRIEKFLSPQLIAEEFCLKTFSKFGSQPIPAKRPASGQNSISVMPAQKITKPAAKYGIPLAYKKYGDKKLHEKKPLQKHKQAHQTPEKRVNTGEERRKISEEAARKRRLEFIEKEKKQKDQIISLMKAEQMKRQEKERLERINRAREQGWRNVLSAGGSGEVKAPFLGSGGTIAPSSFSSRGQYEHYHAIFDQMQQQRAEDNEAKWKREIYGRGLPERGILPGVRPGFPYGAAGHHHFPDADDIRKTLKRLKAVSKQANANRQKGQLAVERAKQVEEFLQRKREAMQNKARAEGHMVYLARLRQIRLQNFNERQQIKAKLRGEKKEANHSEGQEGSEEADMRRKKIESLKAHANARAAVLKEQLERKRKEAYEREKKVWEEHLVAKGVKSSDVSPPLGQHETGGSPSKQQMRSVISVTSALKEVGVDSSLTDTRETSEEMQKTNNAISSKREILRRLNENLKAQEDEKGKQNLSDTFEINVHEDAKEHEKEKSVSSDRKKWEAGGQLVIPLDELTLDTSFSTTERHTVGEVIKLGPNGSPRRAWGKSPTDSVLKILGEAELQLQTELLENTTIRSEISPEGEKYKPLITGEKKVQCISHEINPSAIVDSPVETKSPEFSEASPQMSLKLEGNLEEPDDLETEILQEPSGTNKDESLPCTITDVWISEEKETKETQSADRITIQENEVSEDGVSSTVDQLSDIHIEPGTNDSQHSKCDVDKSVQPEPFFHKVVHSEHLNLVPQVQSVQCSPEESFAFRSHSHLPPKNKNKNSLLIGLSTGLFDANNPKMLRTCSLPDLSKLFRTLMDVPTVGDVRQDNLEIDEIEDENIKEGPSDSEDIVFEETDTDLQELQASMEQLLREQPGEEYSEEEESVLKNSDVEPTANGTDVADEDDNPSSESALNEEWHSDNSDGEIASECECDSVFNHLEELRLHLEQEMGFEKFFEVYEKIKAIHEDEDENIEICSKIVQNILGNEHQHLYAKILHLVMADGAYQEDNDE
# [9] = molecular target: Serine/threonine-protein kinase Chk1 (Homo sapiens) (UniProt O14757); experiment: Inhibition of full length recombinant human CHK1 at 1 uM using KKKVSRSGLYRSPSMPENLNRPR as substrate measured after 40 mins in presence of [gamma33P]ATP by scintillation counting method relative to control
# Chain of Serine/threonine-protein kinase Chk1 (Homo sapiens) (O14757 whole entry): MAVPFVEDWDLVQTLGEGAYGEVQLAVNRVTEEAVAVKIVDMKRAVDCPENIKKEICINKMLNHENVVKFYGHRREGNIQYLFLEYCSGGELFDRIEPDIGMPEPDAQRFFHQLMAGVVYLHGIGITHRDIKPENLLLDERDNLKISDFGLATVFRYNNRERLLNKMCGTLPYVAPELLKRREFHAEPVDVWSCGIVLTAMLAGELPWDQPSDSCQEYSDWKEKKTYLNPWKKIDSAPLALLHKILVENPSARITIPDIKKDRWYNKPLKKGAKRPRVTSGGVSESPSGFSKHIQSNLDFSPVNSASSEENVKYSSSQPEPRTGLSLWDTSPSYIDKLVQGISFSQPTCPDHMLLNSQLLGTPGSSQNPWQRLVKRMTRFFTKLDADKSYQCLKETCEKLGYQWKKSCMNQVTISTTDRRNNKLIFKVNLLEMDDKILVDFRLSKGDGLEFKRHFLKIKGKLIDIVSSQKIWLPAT
# [10] = molecular target: Protein kinase C theta type (Homo sapiens) (UniProt Q04759); experiment: Inhibition of recombinant full-length human PKCtheta at 1 uM using histone H1as substrate measured after 40 mins in presence of [gamma33P]ATP by scintillation counting method relative to control
# [11] = system: A549; experiment: Induction of apoptosis in human A549 cells after 48 hrs by AnnexinV-FITC staining-based flow cytometric analysis; assay type: functional, cell-based
# [12] = system: NCI-H1299; experiment: Induction of cell cycle arrest in human H1299 cells assessed as accumulation of cells at G0/G1 phase at 1 uM after 24 hrs by propidium iodide/RNase staining based flow cytometric analysis; assay type: functional
# How it was run: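 A549 and H1299 plated at 5×10^5 cells/mL in 6-well plates, treated after adherence for 24 h. Washed with PBS, fixed overnight in ice-cold 75% ethanol, stained with propidium iodide plus RNase A for 30 min at 37 °C, analysed by flow cytometry for phase distribution. Means ± SD, three independent experiments.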
# [13] = molecular target: Serine/threonine-protein kinase Nek3 (Homo sapiens) (UniProt P51956); experiment: Inhibition of recombinant full-length human NEK3 at 1 uM using myelin basic protein as substrate measured after 40 mins in presence of [gamma33P]ATP by scintillation counting method relative to control
# [14] = molecular target: Cyclin-dependent kinase 1/cyclin B1 (Homo sapiens) (UniProt P06493+P14635); experiment: Inhibition of recombinant full-length human CDK1/cyclinB at 1 uM using Histone H1 as substrate measured after 40 mins in presence of [gamma33P]ATP by scintillation counting method relative to control; assay type: protein-complex assay
# [15] = system: RAC-gamma serine/threonine-protein kinase (Homo sapiens), Q9Y243 [S472D]; experiment: Inhibition of recombinant human pkb-gamma S472D mutant (117 to end residues) S472D mutant at 1 uM using GRPRTSSFAEGKK as substrate measured after 40 mins in presence of [gamma33P]ATP by scintillation counting method relative to control
# Chain of RAC-gamma serine/threonine-protein kinase (Homo sapiens), Q9Y243 [S472D] (Q9Y243 whole entry S472D, the tested form may be a part): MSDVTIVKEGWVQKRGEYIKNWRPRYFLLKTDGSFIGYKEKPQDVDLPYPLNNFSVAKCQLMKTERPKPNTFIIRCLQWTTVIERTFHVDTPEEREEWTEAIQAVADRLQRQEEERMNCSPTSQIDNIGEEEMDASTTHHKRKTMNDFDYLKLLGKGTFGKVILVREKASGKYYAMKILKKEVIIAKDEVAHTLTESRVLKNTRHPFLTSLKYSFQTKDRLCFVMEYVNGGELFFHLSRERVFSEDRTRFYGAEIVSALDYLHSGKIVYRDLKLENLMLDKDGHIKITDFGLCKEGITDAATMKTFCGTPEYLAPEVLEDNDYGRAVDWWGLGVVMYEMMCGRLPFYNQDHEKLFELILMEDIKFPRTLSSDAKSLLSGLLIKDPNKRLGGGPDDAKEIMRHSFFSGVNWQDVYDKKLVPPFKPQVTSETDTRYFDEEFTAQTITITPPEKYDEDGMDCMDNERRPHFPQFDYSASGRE
# [16] = molecular target: Serine/threonine-protein kinase SIK1 (Homo sapiens) (UniProt P57059); experiment: Inhibition of human SIK (1 to 281 residues) at 1 uM using AMARAASAAALARRR as substrate measured after 40 mins in presence of [gamma33P]ATP by scintillation counting method relative to control; how it was run: as §1
# Chain of Serine/threonine-protein kinase SIK1 (Homo sapiens) (P57059 whole entry, the tested form may be a part): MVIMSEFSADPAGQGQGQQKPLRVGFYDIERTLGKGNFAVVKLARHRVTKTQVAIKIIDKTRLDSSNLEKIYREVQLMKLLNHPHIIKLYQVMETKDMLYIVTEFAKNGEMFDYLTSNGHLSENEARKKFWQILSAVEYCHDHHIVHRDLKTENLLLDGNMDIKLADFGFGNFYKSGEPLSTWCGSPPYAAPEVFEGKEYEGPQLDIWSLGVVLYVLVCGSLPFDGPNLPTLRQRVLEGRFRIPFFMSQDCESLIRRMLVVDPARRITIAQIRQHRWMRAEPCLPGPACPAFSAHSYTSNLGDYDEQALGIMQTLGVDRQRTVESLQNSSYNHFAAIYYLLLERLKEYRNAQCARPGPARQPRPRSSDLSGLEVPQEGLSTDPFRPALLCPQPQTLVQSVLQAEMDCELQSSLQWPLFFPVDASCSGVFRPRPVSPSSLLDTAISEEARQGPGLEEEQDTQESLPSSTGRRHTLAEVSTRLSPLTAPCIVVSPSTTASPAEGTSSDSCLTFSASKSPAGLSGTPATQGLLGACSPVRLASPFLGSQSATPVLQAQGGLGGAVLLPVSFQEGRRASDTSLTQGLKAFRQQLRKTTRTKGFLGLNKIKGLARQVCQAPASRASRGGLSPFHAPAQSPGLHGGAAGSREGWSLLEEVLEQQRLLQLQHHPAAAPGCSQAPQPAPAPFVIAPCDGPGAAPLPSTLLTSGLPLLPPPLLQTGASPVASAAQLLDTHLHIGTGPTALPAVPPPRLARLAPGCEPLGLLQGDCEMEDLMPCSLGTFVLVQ
# [17] = molecular target: Serine/threonine-protein kinase PAK 3 (Homo sapiens) (UniProt O75914); experiment: Inhibition of recombinant full-length human PAK3 at 1 uM using RRRLSFAEPG as substrate measured after 40 mins in presence of [gamma33P]ATP by scintillation counting method relative to control
# Chain of Serine/threonine-protein kinase PAK 3 (Homo sapiens) (O75914 whole entry, looked up): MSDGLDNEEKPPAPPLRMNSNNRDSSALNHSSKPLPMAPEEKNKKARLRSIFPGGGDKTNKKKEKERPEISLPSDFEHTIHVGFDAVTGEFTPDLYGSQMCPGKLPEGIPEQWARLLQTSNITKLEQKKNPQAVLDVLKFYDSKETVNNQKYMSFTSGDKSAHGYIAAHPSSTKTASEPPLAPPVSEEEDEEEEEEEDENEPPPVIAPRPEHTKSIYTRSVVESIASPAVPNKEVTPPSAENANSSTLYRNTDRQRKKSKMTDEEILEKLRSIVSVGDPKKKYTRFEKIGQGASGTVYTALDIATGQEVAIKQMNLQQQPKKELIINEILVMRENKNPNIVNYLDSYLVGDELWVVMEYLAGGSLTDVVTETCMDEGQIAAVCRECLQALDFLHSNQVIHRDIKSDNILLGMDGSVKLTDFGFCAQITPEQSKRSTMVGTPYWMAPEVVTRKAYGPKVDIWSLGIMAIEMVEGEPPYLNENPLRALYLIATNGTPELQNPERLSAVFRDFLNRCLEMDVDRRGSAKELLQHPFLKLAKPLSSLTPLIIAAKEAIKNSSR
# [18] = system: NCI-H1299; experiment: Antitumour activity against human H1299 cells xenografted in Balb/c mouse assessed as inhibition of tumour growth at 20 mg/kg, po administered for 21 days by digital caliper method relative to control; assay type: functional; settings: 504 h, read-out: TGI
# How it was run: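 Female nude mice, 6-8 weeks old, injected subcutaneously with 1×10^6 H1299 cells (100 µL of a 1×10^7/mL suspension in serum-free medium). At 100-120 mm3, randomized into groups of 5. Dosed orally each day for 21 days with drug dissolved in DMSO, or with vehicle. Caliper measurements and body weight taken every other day. Volume = short²×long×0.5. Growth inhibition based on change in volume relative to vehicle. Tumours weighed at the end.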
# [19] = molecular target: Transcription initiation factor TFIID subunit 1-like (Homo sapiens) (UniProt Q8IZX4); experiment: Inhibition of recombinant human TAF1L (1428 to end residues) at 1 uM using RRRFRPASPLRGPPK as substrate after 120 mins in presence of [gamma33P]ATP by scintillation counting analysis relative to control
# [20] = system: NCI-H1299; experiment: Antitumour activity against human H1299 cells xenografted in Balb/c mouse assessed as effect on cyclin T1 level at 20 to 80 mg/kg, po administered for 3 weeks by immunohistochemistry
# [21] = molecular target: Serine/threonine-protein kinase PAK 1 (Homo sapiens) (UniProt Q13153); experiment: Inhibition of recombinant human PAK1 (150 to end residues) at 1 uM using RRRLSFAEPG as substrate measured after 40 mins in presence of [gamma33P]ATP by scintillation counting method relative to control
smiles,measurement,setting,value
CN(C)C(=O)c1cc2cnc(Nc3ccc(NC(=O)CCCCCCCN=C=S)cc3)nc2n1C1CCCC1,inhibition,[1],14%
same,inhibition,[2],5%
same,inhibition,[3],4%
same,inhibition,[4],45%
same,inhibition,[5],77%
same,inhibition,[6],-2%
same,inhibition,[7],4%
same,inhibition,[8],69%
same,inhibition,[9],-9%
same,inhibition,[10],47%
same,Activity,[11],Dose-dependent effect
same,Activity,[12],inactive
same,inhibition,[13],19%
same,inhibition,[14],58%
same,inhibition,[15],10%
same,inhibition,[16],51%
same,inhibition,[17],2%
same,inhibition in vivo at 20 mg/kg,[18],62%
same,inhibition,[19],23%
same,Activity,[20],inactive
same,inhibition,[21],-5%
